Measurements pooled from the literature.
Protocols differ between the studies behind these lines.
Target: Atypical kinase COQ8B, mitochondrial (COQ8B, Homo sapiens, UniProt Q96D53)
One construct used (Q96D53 1-544): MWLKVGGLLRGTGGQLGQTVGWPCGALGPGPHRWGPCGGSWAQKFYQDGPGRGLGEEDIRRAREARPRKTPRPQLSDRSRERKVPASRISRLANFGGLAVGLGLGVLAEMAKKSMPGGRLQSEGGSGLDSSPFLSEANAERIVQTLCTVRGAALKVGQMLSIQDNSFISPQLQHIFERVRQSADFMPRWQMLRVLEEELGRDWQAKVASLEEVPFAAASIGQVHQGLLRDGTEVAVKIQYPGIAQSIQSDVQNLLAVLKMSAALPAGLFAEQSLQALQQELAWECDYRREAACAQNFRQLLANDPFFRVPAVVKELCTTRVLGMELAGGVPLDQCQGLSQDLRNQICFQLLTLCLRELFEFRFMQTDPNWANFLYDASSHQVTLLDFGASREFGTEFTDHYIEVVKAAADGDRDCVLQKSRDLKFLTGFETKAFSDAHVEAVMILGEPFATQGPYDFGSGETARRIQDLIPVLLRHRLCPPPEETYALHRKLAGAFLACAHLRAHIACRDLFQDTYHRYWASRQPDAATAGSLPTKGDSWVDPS

Compound	read-out	technique	concentration	remaining binding
COCCOc1nc(-c2ccc(Cl)nc2)nc2c1CN(C(=O)c1ncn3ccccc13)CC2	cell-free assay	competition with immobilised ligand	0.1 µM	100%
CN(C)c1nccc(-c2cnc3ncccn23)n1	binding	–	1 µM	75%
FC(F)(F)Oc1cccc(-c2cnc3ccc(-c4ccncc4)nn23)c1	cell-free assay	competition with immobilised ligand	5 µM	85%
N[C@@H]1CCN(c2nccc(-c3cnn4ncccc34)n2)C1	binding	–	1 µM	100%
Nc1ncc2c(n1)-c1c([nH]c3ccc(C#CC4CC4)cc13)CCCC2	binding	competition with immobilised ligand	1 µM	90%
O=C(NS(=O)(=O)c1ccc(NCC2CCOCC2)c([N+](=O)[O-])c1)c1ccc(N2CCN(Cc3ccc(C(F)(F)F)cc3-c3ccc(Cl)cc3)CC2)cc1Oc1cnc2[nH]ccc2c1	cell-free assay	competition with immobilised ligand	1 µM	90%
O=C(Nc1c[nH]nc1C(=O)NC1CCNCC1)c1cc(F)cc(F)c1	binding	competition with immobilised ligand	1 µM	100%
C[C@@H](c1ccc(-n2cnc3c(N)ncnc32)cc1)N1CCc2nn(C)c(Cc3ccccc3)c2C1=O	binding	competition with immobilised ligand	0.1 µM	80%
O=C(NCCCC1CCCCC1)c1ccc(CNC(=O)c2cnn(-c3ccccc3)c2C(F)(F)F)cc1	cell-free assay	competition with immobilised ligand	0.1 µM	100%
C[C@H]1CCN(c2nccc(-c3cnn4ncccc34)n2)C1	binding	–	1 µM	92%
O=C(c1ccc(Nc2ncc(Cl)c(-c3ccc(Cl)s3)n2)cc1)N1CCC(N2CCCC2)CC1	binding	competition with immobilised ligand	1 µM	21%
CNC(=O)Nc1ccc2c(c1)[C@@]1(CC2)OC(=O)N(CC(=O)N(Cc2ccc(F)cc2)[C@@H](C)C(F)(F)F)C1=O	cell-free assay	competition with immobilised ligand	1 µM	95%
O=C(NCCCN1CCOCC1)c1ccc(Nc2ncc(Cl)c(-c3ccc(Cl)s3)n2)cc1	binding	competition with immobilised ligand	1 µM	34%
CN(C)c1nccc(-c2cnn3ncccc23)n1	binding	–	1 µM	100%
O=C(c1ccc(Nc2ncc(Cl)c(-c3cc4ccccc4s3)n2)cc1)N1CCC(N2CCCC2)CC1	binding	competition with immobilised ligand	1 µM	44%
COc1cnc(Nc2cccc(S(N)(=O)=O)c2)nc1N1CCN(c2ccccc2)C(=O)C1	binding	competition with immobilised ligand	1 µM	100%
CS(=O)(=O)N1CCCC(NC(=O)[C@H](CCC2CCCCC2)NC(=O)c2ccc(CNC(=O)c3cnc4ccccn34)cc2)C1 (stereo partly shown)	cell-free assay	competition with immobilised ligand	0.1 µM	100%
COc1ccnn2ncc(-c3ccnc(N(C)C)n3)c12	binding	–	1 µM	96%
CN(C(=O)c1ccccc1)c1cc(N(C)c2ccc3c(c2)CCc2ccc(C(=O)NCCN4CCOCC4)cc2C3=O)ccc1F	cell-free assay	competition with immobilised ligand	1 µM	100%
CN(CCCC(F)(F)F)c1nccc(-c2cnn3ncccc23)n1	binding	–	1 µM	84%
O=C(Nc1ccc(Oc2ccc(F)cc2)cc1)N1CCc2ncccc2[C@H]1c1ccc(F)cc1	cell-free assay	competition with immobilised ligand	1 µM	92%
C=CC(=O)N1CCC(C(=O)NCC(=O)N2CCN(c3nc(-c4cnc(N)nc4C(F)F)nc(N4CCOCC4)n3)CC2)CC1	binding	competition with immobilised ligand	1 µM	100%
